Like-named read-outs stand apart in the source and are kept apart here.
Experiments:
MRL/lpr mice = assay: MRL/lpr in vivo model of SLE; parameters: species or system mouse
[1] = tested on: R848 induced TNF in human whole blood; assay: Human whole blood cytokine release assay; assay type: cell-based
Outline: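 Heparin-anticoagulated whole blood (human, mouse or rat), or PBMC derived from it, was incubated with test compound and then exposed to TLR ligand. Cytokines were measured by Meso Scale Discovery immunoassay. EC50 and Hill slope were fitted from concentration–response data, and free-drug potency was derived using measured protein binding values.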

[2] = tested on: nuclear localization of IRF-5 in PBMCs; assay: Monocyte IRF5 nuclear localization assay; assay type: cell-based, human; conditions: 100 nM, 2 hours
Outline: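 Healthy-volunteer PBMCs were incubated with 100 nM test compound or none, then stimulated with R848 or SLE patient sera for 2 hours at 37°C. IRF-5 nuclear translocation was quantified by Amnis imaging cytometry.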

[3] = tested on: human macrophages stimulated with ACPA immune complexes; assay: Macrophage ACPA-IC induced TNFα assay; assay type: cell-based; conditions: 100 nM inhibitor, 11 donors, mean ± SEM
Outline: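 Human macrophages from 11 donors were preincubated with 100 nM inhibitor and then stimulated with anti-citrullinated protein antibody immune complexes. TNF in supernatants was measured by immunoassay and expressed as % of DMSO-only treatment (mean ± SEM), compared by paired t-test.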

[4] = tested on: human RA fibroblast-like synoviocytes; assay: Human RA-FLS assay; assay type: cell-based; conditions: 100 nM
Outline: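 Human RA fibroblast-like synoviocytes were incubated with 100 nM test compound or vehicle before adding 0.1 ng/ml IL-1β. IL-6, IL-8 and MMP-1 in supernatants were measured by Meso Scale Discovery assay and expressed as percent of vehicle control, separately per donor.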

[5] = tested on: human primary cell cocultures (4H, LPS, SAg, BT, MyoF, /Mphg); assay: BioMAP Diversity Plus Panel; assay type: cell-based; conditions: multicellular human primary cell systems
Outline: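 An external provider ran BioMAP Diversity Plus profiling with each compound at the noted concentrations, scoring multiple end points per system. The systems were venular endothelial cells (4H), PBMC plus endothelial cells with LPS, PBMC plus endothelial cells with superantigen, B cells plus PBMC (BT), lung fibroblasts (MyoF), and macrophages plus venular endothelial cells. Etanercept and tofacitinib served as comparators.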

[6] = tested on: rat collagen-induced arthritis; assay: Rat collagen-induced arthritis model of RA; assay type: in vivo; conditions: rat CIA; PF-06650833 3 mg/kg twice daily or tofacitinib 10 mg/kg daily, oral, 7 days; vehicle 0.786 ± 0.043; mean ± SEM, n = 10
[7] = tested on: human B cells primed with IFNα and stimulated with R848; assay: B cell maturation assay; assay type: cell-based
Outline: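 Human B cells were isolated from Leukopaks and preincubated with 100 nM test compound, then given IFNα plus R848. Supernatants were harvested at 24 h for IL-6 and at 72 h for IL-10. Values are % of control; n = 6 donors, compared by paired t-test.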

[8] = tested on: human plasmacytoid dendritic cells; assay: Plasmacytoid DC stimulation with SLE neutrophil supernatants; assay type: cell-based; conditions: 200 nM preincubation; 24 hours; n = 5
Outline: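 SLE patient neutrophils were induced to undergo NETosis with R837, and their supernatants were collected. Plasmacytoid DCs were FACS-sorted from the DC fraction of healthy-volunteer buffy coats. They were cultured in 40% neutrophil supernatant with or without 200 nM test compound for 24 hours. CD83 was measured by flow cytometry against isotype control; n = 5.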

[9] = tested on: human PBMCs stimulated with SLE immune complexes; assay: SLE-IC assay; assay type: cell-based; conditions: 100 nM, 24 hours
Outline: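 SLE immune complexes were made by purifying IgG from plasma of an anti-RNP/anti-dsDNA-positive SLE patient and mixing it with apoptotic cells. Human PBMCs were stimulated with these complexes with or without 100 nM test compound for 24 hours. IFNα in supernatant was measured by ELISA, and RSAD2, USP18 and GBP1 by qRT-PCR as relative quantification. n = 5 donors; analysed by 2-way ANOVA.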

[10] = tested on: pristane-induced lupus in BALB/c mice; assay: Pristane in vivo model of SLE; parameters: species or system mouse
[11] = tested on: whole blood 21-gene IFN gene signature; assay: Interferon signature modulation in Phase 1 MAD study in healthy volunteers; assay type: in vivo, human; conditions: 300 mg modified-release qd
Outline: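 In a randomized, double-blind phase I multiple-ascending-dose study, healthy volunteers received modified-release test compound 300 mg once daily (n = 7) or placebo (n = 11) for 14 days. PAXgene whole blood was drawn on day 0 before the first dose and on day 14 before the last dose. RNA was sequenced, and an equally weighted 21-gene IFN signature was scored as percent change, day 14 versus day 0.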

[12] = tested on: C-reactive protein (CRP) levels; conditions: healthy volunteers; modified-release 300 mg daily; day 14; cited from earlier work
[13] = tested on: active rheumatoid arthritis; conditions: patients with active RA and inadequate response to methotrexate; cited from earlier work

With `N#CN1CCCC(n2nc(-c3ccc(Oc4ccc(F)cc4F)cc3)c(C(N)=O)c2N)C1` (stereo not drawn) [PF‐06250112, reference compound] the “all renal histologic pathology end points other than PAS area per tuft” value (MRL/lpr mice; 30 mg/kg PO qd) was “significantly reduced” and the autoantibody titers (MRL/lpr mice; 30 mg/kg PO qd) was “significantly reduced”.

With `CC[C@@H]1[C@H](F)C(=O)N[C@@H]1COc1nccc2cc(C(N)=O)c(OC)cc12` [PF‐06650833, 1‐{[(2S,3S,4S)‐3‐Ethyl‐4‐fluoro‐5‐oxopyrrolidin‐2‐yl]methoxy}‐7‐methoxyisoquinoline‐6‐carboxamide] the EC50 ([1]; read-out: EC50 values across the preclinical assays) was 2 to 10 nM, the IC50 ([1]; read-out: IC50 total, human whole blood R848 induced TNF) was 8.8 nM and the “nuclear localization of IRF-5 stimulated by R848” value ([2]; without compound 23.0 ± 13.0, n = 3) was 6.8 ± 4.4%. For the same compound, the “IRF-5 nuclear localization in response to SLE patient sera” value ([2]; without compound 38.6 ± 18.4, n = 12) was 24.2 ± 13.0%, the “ACPA IC-induced TNF release, % of that seen with DMSO treatment alone” value [3] was 57.5 ± 17.9% and the “IL-1-induced cytokines in RA FLS” value [4] was “did not inhibit”. For the same compound, the “MMP induction by IL-1β in RA FLS” value [4] was “able to block”, the “cytokine and matrix metalloproteinase (MMP) release in response to all ligands profiled” value ([4]; RA FLS) was “substantially reduced” and the “BioMAP phenotypic profile of inflammatory readouts” value (from here on “BioMAP phenotypic profile”) [5] was “greatest inhibition of inflammatory readouts in assays of innate immunity”. The “paw volume on day 7” value [6] was 0.555 ± 0.034 mL, the activity at 0.1 µM ([7]; 24 h, read-out: B cell IL-6 production, % of control) was 50 ± 16.7% and the activity at 0.1 µM ([7]; 72 h, read-out: B cell IL-10 production, % of control) was 41.3 ± 7.1%. For the same compound, the “pDC CD83 up-regulation induced by neutrophil DAMPs” value [8] was “significantly inhibited”, the “IFNα release from PBMCs stimulated with SLE ICs” value ([9]; n = 5 donors) was “inhibited IFNα release in all donors” and the “induction of 3 IFN-responsive genes (RSAD2, USP18, and GBP1)” value ([9]; SLE ICs, PBMCs) was “inhibited”. The “anti-SSA IgG at week 20” value ([10]; 200mpk in chow weeks 8-20, control 7,693 ± 1,241) was 2,726 ± 494 units/ml, the “anti-RNP IgG at week 20” value ([10]; 200mpk in chow weeks 8-20, control 18,127 ± 7,902) was 3,730 ± 2,861 units/ml and the “mean PAS area per tuft” value ([10]; kidney, week 20, pristane alone 1,252 ± 45, n = 8) was 1,045 ± 47 μm^2. For the same compound, the “C3 and IgG deposition by immunohistochemistry” value (MRL/lpr mice; 200mg/kg in chow, 12-13 weeks) was “significantly reduced”, the anti-SSA (MRL/lpr mice; 200mg/kg in chow, 12-13 weeks) was “trends toward reductions” and the anti-dsDNA (MRL/lpr mice; 200mg/kg in chow, 12-13 weeks) was “trends toward reductions”. For the same compound, the “anti-histone IgG” value (MRL/lpr mice; 200mg/kg in chow, 12-13 weeks) was “significantly reduced”, the glomerular nephropathy (MRL/lpr mice; 200mg/kg in chow, 12-13 weeks) was “significantly reduced” and the “glomerular nuclear area by image analysis” value (MRL/lpr mice; 200mg/kg in chow, 12-13 weeks) was “significantly reduced”. The “glomerular tuft area by image analysis” value (MRL/lpr mice; 200mg/kg in chow, 12-13 weeks) was “significantly reduced”, the histologic kidney inflammation (MRL/lpr mice; 200mg/kg in chow, 12-13 weeks) was “significantly reduced” and the lymphadenopathy (MRL/lpr mice; 200mg/kg in chow, 12-13 weeks) was “significantly reduced”. The splenomegaly (MRL/lpr mice; 200mg/kg in chow, 12-13 weeks) was “trends toward reductions”, the tubular injury (MRL/lpr mice; 200mg/kg in chow, 12-13 weeks) was “trends toward reductions” and the “subjects with negative change of IFN gene score between day 0 and day 14” value [11] was 6 of 7. For the same compound, the “reduction of IFN gene signature, median percent change day 14 vs day 0” value ([11]; 14 days, n = 7, placebo +9.1%) was 28.8%, the “difference in IFN gene signature change vs placebo” value ([11]; day 14) was −37.9% and the CRP levels [12] was “statistically significant reductions”. The “disease activity in phase II study” value [13] was “significant effects on disease activity”.

For `C[C@@H]1CCN(C(=O)CC#N)C[C@@H]1N(C)c1ncnc2[nH]ccc12` [tofacitinib, reference compound], the “BioMAP phenotypic profile” value [5] was “no impact on assays of innate immunity” and the “paw volume on day 7” value [6] was 0.371 ± 0.044 mL.

In the case of Etanercept, the “BioMAP phenotypic profile” value [5] is reported as “predominant activity in the myofibroblast‐ and macrophage‐containing assays”.

Source: publication PMC8671219 (Arthritis & Rheumatology (Hoboken, N.j.), 2021)
